Calls of active or inactive are those of the source. No cut-off for these calls is given here.
Tests used:
Assay type in all cases: functional
[1] = tested on: SR; experiment: Antiproliferative activity against human SR cells assessed as growth inhibition at 10 uM relative to control; conditions: read-out: GI
How it was run: (§1)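 NCI 60 human tumour cell line panel screen. Compounds tested at a single dose and growth inhibition (%) determined for each line.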

[2] = tested on: CCRF-CEM; experiment: Antiproliferative activity against human CCRF-CEM cells assessed as growth inhibition at 10 uM relative to control; conditions: read-out: GI
How it was run: (§2)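 Single-dose screen run by the US National Cancer Institute across its 60-human tumour cell line panel. Each compound was tested at one concentration. Percent growth inhibition was recorded for each cell line.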

[3] = tested on: HL-60(TB); experiment: Antiproliferative activity against human HL-60(TB) cells assessed as growth inhibition at 10 uM relative to control; conditions: read-out: GI
[4] = tested on: K562; experiment: Antiproliferative activity against human K562 cells assessed as growth inhibition at 10 uM relative to control; how it was run: as §2
[5] = tested on: MOLT-4; experiment: Antiproliferative activity against human MOLT-4 cells assessed as growth inhibition at 10 uM relative to control; conditions: read-out: GI; how it was run: as §2
[6] = tested on: EKVX; experiment: Antiproliferative activity against human EKVX cells assessed as growth inhibition at 10 uM relative to control; conditions: read-out: GI; how it was run: as §2
[7] = tested on: HOP-62; experiment: Antiproliferative activity against human HOP-62 cells assessed as growth inhibition at 10 uM relative to control; conditions: read-out: GI; how it was run: as §2
[8] = tested on: HOP-92; experiment: Antiproliferative activity against human HOP-92 cells assessed as growth inhibition at 10 uM relative to control; how it was run: as §2
[9] = tested on: NCI-H23; experiment: Antiproliferative activity against human NCI-H23 cells assessed as growth inhibition at 10 uM relative to control; conditions: read-out: GI; how it was run: as §2
[10] = tested on: NCI-H322M; experiment: Antiproliferative activity against human NCI-H322M cells assessed as growth inhibition at 10 uM relative to control; conditions: read-out: GI; how it was run: as §2
[11] = tested on: NCI-H460; experiment: Antiproliferative activity against human NCI-H460 cells assessed as growth inhibition at 10 uM relative to control; conditions: read-out: GI; how it was run: as §2
[12] = tested on: NCI-H522; experiment: Antiproliferative activity against human NCI-H522 cells assessed as growth inhibition at 10 uM relative to control; conditions: read-out: GI; how it was run: as §2
[13] = tested on: COLO 205; experiment: Antiproliferative activity against human COLO 205 cells assessed as growth inhibition at 10 uM relative to control; conditions: read-out: GI; how it was run: as §2
[14] = tested on: HCT-116; experiment: Antiproliferative activity against human HCT-116 cells assessed as growth inhibition at 10 uM relative to control; conditions: read-out: GI; how it was run: as §2
[15] = tested on: HCT-15; experiment: Antiproliferative activity against human HCT-15 cells assessed as growth inhibition at 10 uM relative to control; conditions: read-out: GI; how it was run: as §2
[16] = tested on: KM12; experiment: Antiproliferative activity against human KM12 cells assessed as growth inhibition at 10 uM relative to control; conditions: read-out: GI; how it was run: as §2
[17] = tested on: SW-620; experiment: Antiproliferative activity against human SW-620 cells assessed as growth inhibition at 10 uM relative to control; conditions: read-out: GI; how it was run: as §1
[18] = tested on: SF-539; experiment: Antiproliferative activity against human SF-539 cells assessed as growth inhibition at 10 uM relative to control; how it was run: as §2
[19] = tested on: SNB-19; experiment: Antiproliferative activity against human SNB-19 cells assessed as growth inhibition at 10 uM relative to control; conditions: read-out: GI; how it was run: as §1
[20] = tested on: SNB-75; experiment: Antiproliferative activity against human SNB-75 cells assessed as growth inhibition at 10 uM relative to control; conditions: read-out: GI; how it was run: as §1
[21] = tested on: U-251; experiment: Antiproliferative activity against human U251 cells assessed as growth inhibition at 10 uM relative to control; conditions: read-out: GI; how it was run: as §1
[22] = tested on: Malme-3M; experiment: Antiproliferative activity against human Malme-3M cells assessed as growth inhibition at 10 uM relative to control; conditions: read-out: GI; how it was run: as §2
[23] = tested on: M14; experiment: Antiproliferative activity against human M14 cells assessed as growth inhibition at 10 uM relative to control; conditions: read-out: GI; how it was run: as §2
[24] = tested on: SK-MEL-5; experiment: Antiproliferative activity against human SK-MEL-5 cells assessed as growth inhibition at 10 uM relative to control; conditions: read-out: GI; how it was run: as §1
[25] = tested on: UACC-257; experiment: Antiproliferative activity against human UACC-257 cells assessed as growth inhibition at 10 uM relative to control; conditions: read-out: GI; how it was run: as §1
[26] = tested on: IGROV-1; experiment: Antiproliferative activity against human IGROV-1 cells assessed as growth inhibition at 10 uM relative to control; conditions: read-out: GI; how it was run: as §2
[27] = tested on: OVCAR-3; experiment: Antiproliferative activity against human OVCAR-3 cells assessed as growth inhibition at 10 uM relative to control; conditions: read-out: GI; how it was run: as §2
[28] = tested on: OVCAR-4; experiment: Antiproliferative activity against human OVCAR-4 cells assessed as growth inhibition at 10 uM relative to control; conditions: read-out: GI; how it was run: as §2
[29] = tested on: NCI/ADR-RES; experiment: Antiproliferative activity against human NCI/ADR-RES cells assessed as growth inhibition at 10 uM relative to control; conditions: read-out: GI; how it was run: as §2
[30] = tested on: SK-OV-3; experiment: Antiproliferative activity against human SK-OV-3 cells assessed as growth inhibition at 10 uM relative to control; conditions: read-out: GI; how it was run: as §1
[31] = tested on: 786-0; experiment: Antiproliferative activity against human 786-0 cells assessed as growth inhibition at 10 uM relative to control; conditions: read-out: GI; how it was run: as §2
[32] = tested on: A498; experiment: Antiproliferative activity against human A498 cells assessed as growth inhibition at 10 uM relative to control; conditions: read-out: GI; how it was run: as §2
[33] = tested on: ACHN; experiment: Antiproliferative activity against human ACHN cells assessed as growth inhibition at 10 uM relative to control; conditions: read-out: GI; how it was run: as §2
[34] = tested on: CAKI-1; experiment: Antiproliferative activity against human CAKI-1 cells assessed as growth inhibition at 10 uM relative to control; conditions: read-out: GI; how it was run: as §2
[35] = tested on: PC-3; experiment: Antiproliferative activity against human PC-3 cells assessed as growth inhibition at 10 uM relative to control; conditions: read-out: GI; how it was run: as §2
[36] = tested on: MDA-MB-231; experiment: Antiproliferative activity against human MDA-MB-231 cells assessed as growth inhibition at 10 uM relative to control; conditions: read-out: GI; how it was run: as §2
[37] = tested on: Hs-578T; experiment: Antiproliferative activity against human Hs-578T cells assessed as growth inhibition at 10 uM relative to control; conditions: read-out: GI; how it was run: as §2
[38] = tested on: BT-549; experiment: Antiproliferative activity against human BT-549 cells assessed as growth inhibition at 10 uM relative to control; conditions: read-out: GI; how it was run: as §2
[39] = tested on: T47D; experiment: Antiproliferative activity against human T47D cells assessed as growth inhibition at 10 uM relative to control; how it was run: as §1
[40] = tested on: Leukemia cell; experiment: Antiproliferative activity against human leukemia cells
[41] = Antiproliferative activity against human Non-small cell lung cancer cells; conditions: Non-small cell lung cancer cell line
[42] = Antiproliferative activity against human CNS cancer cells; conditions: CNS cell
[43] = Antiproliferative activity against human Melanoma cells; conditions: Melanoma cell line
[44] = Antiproliferative activity against human ovarian cancer cells; conditions: Ovarian cancer cell line
[45] = Antiproliferative activity against human renal cancer cells; conditions: Renal cancer cell line, read-out: LC50 (the source's name)
[46] = Antiproliferative activity against human prostate cancer cells; conditions: Prostate tumor cell line
[47] = Antiproliferative activity against human breast cancer cells; conditions: Breast cancer cell line
[48] = read-out: LC50 (the source's name)

Question: With `CC/C(=C(\c1ccccc1)c1ccc(OCCN(C)C)cc1)c1ccccc1` [TAMOXIFEN] as the molecule, how does the inhibition of growth at 10 µM [1] read?
Answer: -18.9%

Question: And the inhibition of growth at 10 µM [2]?
Answer: 65.4%

Question: What about the inhibition of growth at 10 µM [3] of the same molecule?
Answer: 60.4%

Question: What about the “growth inhibition (GI)” value [4] of the same molecule?
Answer: inactive

Question: What about the inhibition of growth at 10 µM [5] of the same molecule?
Answer: 66.7%

Question: And the inhibition of growth at 10 µM [6]?
Answer: 40%

Question: And the inhibition of growth at 10 µM [7]?
Answer: 56.9%

Question: What about the “growth inhibition (GI)” value [8] of the same molecule?
Answer: inactive

Question: And the inhibition of growth at 10 µM [9]?
Answer: 39.7%

Question: What about the inhibition of growth at 10 µM [10] of the same molecule?
Answer: 34%

Question: And the inhibition of growth at 10 µM [11]?
Answer: 97.6%

Question: And the inhibition of growth at 10 µM [12]?
Answer: 53.4%

Question: What about the inhibition of growth at 10 µM [13] of the same molecule?
Answer: -89%

Question: What about the inhibition of growth at 10 µM [14] of the same molecule?
Answer: 73.8%

Question: What about the inhibition of growth at 10 µM [15] of the same molecule?
Answer: 92.4%

Question: And the inhibition of growth at 10 µM [16]?
Answer: 75%

Question: And the inhibition of growth at 10 µM [17]?
Answer: 95.1%

Question: What about the “growth inhibition (GI)” value [18] of the same molecule?
Answer: inactive

Question: And the inhibition of growth at 10 µM [19]?
Answer: 47.4%

Question: What about the inhibition of growth at 10 µM [20] of the same molecule?
Answer: 60.1%

Question: And the inhibition of growth at 10 µM [21]?
Answer: 95.2%

Question: And the inhibition of growth at 10 µM [22]?
Answer: -67.5%

Question: What about the inhibition of growth at 10 µM [23] of the same molecule?
Answer: -75%

Question: What about the inhibition of growth at 10 µM [24] of the same molecule?
Answer: -95.2%

Question: And the inhibition of growth at 10 µM [25]?
Answer: -64.3%

Question: What about the inhibition of growth at 10 µM [26] of the same molecule?
Answer: 58.8%

Question: What about the inhibition of growth at 10 µM [27] of the same molecule?
Answer: 47.1%

Question: And the inhibition of growth at 10 µM [28]?
Answer: 53.7%

Question: And the inhibition of growth at 10 µM [29]?
Answer: 56.8%

Question: What about the inhibition of growth at 10 µM [30] of the same molecule?
Answer: 33.2%

Question: What about the inhibition of growth at 10 µM [31] of the same molecule?
Answer: -41%

Question: And the inhibition of growth at 10 µM [32]?
Answer: 35.9%

Question: What about the inhibition of growth at 10 µM [33] of the same molecule?
Answer: 39.4%

Question: And the inhibition of growth at 10 µM [34]?
Answer: 70.9%

Question: What about the inhibition of growth at 10 µM [35] of the same molecule?
Answer: 65.6%

Question: And the inhibition of growth at 10 µM [36]?
Answer: 54.8%

Question: And the inhibition of growth at 10 µM [37]?
Answer: 39.5%

Question: What about the inhibition of growth at 10 µM [38] of the same molecule?
Answer: 30.2%

Question: And the “growth inhibition (GI)” value [39]?
Answer: inactive

Question: What about the GI50 [40] of the same molecule?
Answer: 2.08 µM

Question: And the TGI [40]?
Answer: 6.42 µM

Question: What about the GI50 [41] of the same molecule?
Answer: 4.01 µM

Question: What about the TGI [41] of the same molecule?
Answer: 9.2 µM

Question: And the CC50 [41, 48]?
Answer: 2.6 µM

Question: And the GI50 [42]?
Answer: 4.04 µM

Question: And the TGI [42]?
Answer: 10.6 µM

Question: And the CC50 [42, 48]?
Answer: 44.1 µM

Question: What about the GI50 [43] of the same molecule?
Answer: 2.03 µM

Question: What about the TGI [43] of the same molecule?
Answer: 5.49 µM

Question: What about the GI50 [44] of the same molecule?
Answer: 4.7 µM

Question: And the TGI [44]?
Answer: 11.9 µM

Question: What about the CC50 [44, 48] of the same molecule?
Answer: 2.78 µM

Question: And the CC50 [45]?
Answer: 2.59 µM

Question: What about the GI50 [46] of the same molecule?
Answer: 4.4 µM

Question: What about the TGI [46] of the same molecule?
Answer: 11.1 µM

Question: And the CC50 [46, 48]?
Answer: 233 µM

Question: What about the GI50 [47] of the same molecule?
Answer: 3.05 µM

Question: And the TGI [47]?
Answer: 10.4 µM

Question: What about the CC50 [47, 48] of the same molecule?
Answer: 2.83 µM
